Most compounds without a hit are left out; they make up all but 6.9% or so of the library.
PostGolgi yeast: phenotypic screen on post-Golgi transport, primary screen | post-Golgi transport phenotypic cell assay | inhibition, % at 10 µM | 98,000 tested, 0.9% active;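 further: yeast cells grown in 1536-well plates; yeast grown about 18 h at 30C before absorbance read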
Ecoli tolC: growth inhibitors of E. coli tolC mutant, primary screen, strain BW25113 ΔtolC::kan, 384-well. OD615. 65,000 tested, 2.2% active. growth inhibition, % at 10 µM (by protocol). AID 573, 2007;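 active means growth inhibition at or above a cutoff equal to the mean over every tested compound plus 3 SD, cut at about 60% in these data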;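 further: growth measured after 20 h incubation at 37 °C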
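Test system – E. coli BW25113 ΔtolC::kan, tolC deletion mutant strain · Detection – OD at 615 nm · Buffer or medium – LB with kanamycin 50 µg/mL · Times – 20 h compound exposure of bacteria at 37 °C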
FAK inh: FAK kinase inhibitors, primary screen, biochemical; biochemical FAK kinase activity assay; inhibition, %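 (tested at 7 µM)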; 97,000 tested, 0.84% active; in the data active means inhibition above about 19%;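 further: 0% = DMSO and 100% = reference compound high control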
Target sequence (Q05397 whole entry, looked up): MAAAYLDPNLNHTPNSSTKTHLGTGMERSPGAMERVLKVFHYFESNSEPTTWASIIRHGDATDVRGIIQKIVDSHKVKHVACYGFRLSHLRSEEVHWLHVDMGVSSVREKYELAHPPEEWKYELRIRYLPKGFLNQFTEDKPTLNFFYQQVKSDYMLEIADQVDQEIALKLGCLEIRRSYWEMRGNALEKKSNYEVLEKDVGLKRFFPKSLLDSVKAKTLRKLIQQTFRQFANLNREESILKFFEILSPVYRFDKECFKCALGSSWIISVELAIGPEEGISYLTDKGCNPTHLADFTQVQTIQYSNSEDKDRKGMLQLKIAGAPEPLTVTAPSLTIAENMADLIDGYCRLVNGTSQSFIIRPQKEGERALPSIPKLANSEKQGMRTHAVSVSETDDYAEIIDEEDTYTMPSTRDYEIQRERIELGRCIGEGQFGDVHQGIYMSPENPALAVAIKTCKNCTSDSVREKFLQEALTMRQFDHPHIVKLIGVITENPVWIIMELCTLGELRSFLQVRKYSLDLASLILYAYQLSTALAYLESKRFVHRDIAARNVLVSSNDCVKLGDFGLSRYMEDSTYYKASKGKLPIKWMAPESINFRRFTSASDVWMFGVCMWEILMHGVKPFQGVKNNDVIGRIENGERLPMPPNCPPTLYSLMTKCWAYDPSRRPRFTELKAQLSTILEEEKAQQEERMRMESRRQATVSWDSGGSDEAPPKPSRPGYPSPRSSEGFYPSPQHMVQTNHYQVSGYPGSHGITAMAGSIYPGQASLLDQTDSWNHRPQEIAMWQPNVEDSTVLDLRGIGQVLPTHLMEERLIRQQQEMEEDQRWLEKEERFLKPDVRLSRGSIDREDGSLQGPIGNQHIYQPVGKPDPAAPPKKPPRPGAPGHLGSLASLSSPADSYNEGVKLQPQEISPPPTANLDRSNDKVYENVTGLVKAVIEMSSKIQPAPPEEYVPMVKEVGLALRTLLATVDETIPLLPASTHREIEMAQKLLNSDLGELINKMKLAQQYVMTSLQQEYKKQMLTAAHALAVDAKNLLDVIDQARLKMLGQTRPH
PostGolgi ctrl: growth inhibition of yeast control strain, primary screen, counter-screen for post-Golgi transport modulator project; inhibition, % at 10 µM; 98,000 tested, 5% active; efflux-deficient yeast background strain, growth absorbance A615, 16 h
Calb biofilm kill: clotrimazole potentiators killing Candida biofilms, primary screen, with clotrimazole, Alamar Blue; C. albicans biofilm + clotrimazole; inhibition, % at 6 µM; 85,000 tested, 0.14% active; AID 834, 2007;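 active means inhibition above 20%; inactive means inhibition below 20%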;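 further: preformed 24 hr biofilms exposed to compound for 48 hr; 0% = biofilm without compound and 100% = blank killed by clotrimazole plus chlorhexidine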
PTK2B oligo ant: antagonists of Pyk2 self-association, primary screen, Q293 cells, FERM NanoBiT luminescence, HTS. z-score (the deposit names both 25 µM and 10 µM). AID 1347419, 2020. 99,000 tested, 0.83% active. active compounds read low. Protein-tyrosine kinase 2-beta (Homo sapiens), Q14289;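 active means Z-score of -3 or lower, scaled per plate to the spread of control and sample wells; inactive means z-score above -3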;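 further: negative z-score means lost luminescence so less FERM oligomerization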
Active calls of the source: *; x = no result shown. Unless noted, no stated cut-off is given here; in the data, active means inhibition above about 30%; inactive means the rest.

SMILES	PostGolgi yeast	Ecoli tolC	FAK inh	PostGolgi ctrl	Calb biofilm kill	PTK2B oligo ant
COc1ccccc1NC(=O)c1nn(C)cc1Br	-6	x	-1	36*	7	-0.67
Cc1nc2ccc(Cl)cc2nc(C)/c1=N\O	10	23	0	6	9	-0.64
Cc1ccc(S(=O)(=O)Nc2cccc3ncccc23)s1	-2	100*	3	36*	x	-0.19
Cc1cc(C)n2c(SCc3ccccc3Cl)nnc2n1	-2	x	-3	39*	5	-0.89
CCOc1ccc(C2/C(=C(\O)c3c(C)[nH]c(C(=O)OC)c3C)C(=O)C(=O)N2CCN(C)C)cc1 (stereo unspecified)	-9	-19	-1	0	8	0.61
COc1ccccc1NC(=S)N(Cc1ccco1)Cc1cc2cc(C)c(C)cc2[nH]c1=O	x	x	x	x	x	-0.52
COc1ccc(OC)c(NC(=O)CSc2nnc(CCCO)n2-c2ccccc2)c1	-5	-9	0	-9	x	0.63
O=C(O)c1ccccc1C(=O)NCC(O)COCC1CC=CCC1 (stereo unspecified)	1	-10	15	11	5	2.1
CS(=O)(=O)c1nc(-c2ccc(Br)cc2)cc(-c2ccccc2)c1C#N	10	x	-1	74*	2	-1.3
CCOC(=O)c1ccc(NC(=O)c2ccc(CN3CCOCC3)cc2)cc1	94*	-14	-3	27	6	-0.97
COC(=O)Nc1ccc(S(=O)(=O)N2CCC(Cc3ccccc3)CC2)cc1	3	x	0	35*	x	-0.5
O=S1(=O)C=C(Sc2nc3cc(Cl)ccc3o2)c2ccccc21	14	6	-1	39*	x	-0.97
COC(=O)c1[nH]c2cc(C)ccc2c1NC(=O)CN1CCCc2ccccc21	0	36	3	16	x	0.41
COc1cccc(/C=N/n2c(SC)nnc2-c2ccccc2)c1OC	-22	14	-2	22	-3	0.24
Cc1ccc(SCc2[nH]nc3c2C2(C(=O)Nc4ccc([N+](=O)[O-])cc42)C(C#N)=C(N)O3)cc1 (stereo unspecified)	-4	x	3	36*	x	-1.3
CC1CCN(Cc2ccc(NC(=O)C3CCN(c4nnc(-n5cccc5)s4)CC3)cc2)CC1	-5	6	x	7	2	x
CCC(=O)Nc1ccc(-c2nnc(-c3ccccc3)o2)cc1	0	-6	15	40*	x	-0.16
CCCNS(=O)(=O)c1ccc(CCC(=O)N2CCC(C)CC2)cc1	1	13	0	3	4	0.45
Cn1c(=O)c2c(nc(CN3CCN(CCO)CC3)n2Cc2ccccc2Cl)n(C)c1=O	x	-3	x	x	x	x
Cc1cccc(C(=O)c2ccccc2C(=O)O)c1O	0	-2	6	8	2	0.61
CCCn1c2ccccc2c2nc3ccccc3nc21	8	69*	4	40*	-1	-1.1
COC(=O)Nc1ccc(OCc2ccccc2)cc1	14	-6	0	4	1	-0.5
N#Cc1cc2c(nc1SCc1ccccc1)CCCC2=O	3	4	1	13	-3	-1.2
O=C(c1ccc2c3c(cccc13)C(=O)N(O)C2=O)N1CCCCC1	-2	4	-2	-1	7	-0.58
O=C(C1CCN(Cc2ccccc2)CC1)N1CCCC1	-9	-10	x	5	-2	-0.14
SMILES	PostGolgi yeast	Ecoli tolC	FAK inh	PostGolgi ctrl	Calb biofilm kill	PTK2B oligo ant
CCOc1cc(-c2noc(CCC(=O)Nc3cccnc3)n2)ccc1OC	-2	4	x	33*	3	-0.16
CC(C)On1c(SC(C)C)nc2ccccc2c1=O	4	x	-6	8	5	-0.06
CCCC(c1nnnn1C1CCCC1)N1CCN(c2ccccc2F)CC1 (stereo unspecified)	19	5	0	67*	9	0.64
C=CCOc1ccc(Cl)cc1C(=O)O	0	-3	-2	17	6	0.19
Cc1ccc(S(=O)(=O)NCC(=O)NC2CCCC2)cc1	-5	-5	-2	2	8	0.44
CCCn1c(N)c(C(c2ccc(C(=O)OC)cc2)N2CCN(c3ccccc3)CC2)c(=O)[nH]c1=O (stereo unspecified)	-23	0	0	-3	3	-0.39
CCCCSCCCNC(=O)Nc1cccc(OC)c1	36*	11	-1	5	8	0.26
Cn1c(=O)c(NCCc2ccccc2)c2c3c(cccc31)C(=O)c1ccccc1-2	0	x	3	48*	4	1.2
COc1ccc(-n2cnnc2SCc2ncc(-c3ccccc3)o2)cc1	-3	16	2	13	-2	1.2
Cc1cc(NC(=O)c2noc3c2CCc2ccccc2-3)no1	-5	-6	x	-4	0	x
CCOc1ccc(N/N=C(/C#N)C(N)=O)cc1	104*	x	1	90*	x	0.4
CCOC(=O)c1cnc2ccc(OCC)cc2c1N1CCN(c2ccccc2)CC1	9	x	-2	54*	5	-2.1
CO/N=C(/CS(=O)(=O)Cc1ccccc1Cl)c1ccc(Cl)cc1Cl	-1	x	3	33*	x	-1.4
CN(C)/C=C(/C(=O)c1ccc(Cl)cc1Cl)S(=O)(=O)c1ccc(Cl)cc1	-3	x	-2	8	x	0.81
C=CCN1C(=O)N(/C=C/C)c2cccc3cccc1c23	4	20	8	30*	0	-3.7*
CNC(=O)CCc1nc(-c2ccc(C(C)(C)C)cc2)no1	3	33	7	28	11	1.6
Cc1ccc(-c2nnn(CC(=O)N(Cc3cccs3)C(C(=O)NC(C)(C)C)c3ccc(C)o3)n2)o1 (stereo unspecified)	-5	-28	-2	10	4	-0.84
C=CCN(CC=C)c1nc2ccccc2nc1C(C#N)C(=O)OCCOC (stereo unspecified)	5	32	-1	17	3	1.4
Nn1c(-c2ccco2)n[nH]c1=S	4	-4	4	-10	5	-0.28
COc1ccc(/C=N/NC(=O)c2nc(-c3ccccc3)cc(-c3ccccc3)n2)cc1	8	x	2	31*	x	-2.4
COCCSc1nnc(NC(=O)Cc2cccs2)s1	19	-2	-2	4	7	0.76
COc1ccc(CCC(=O)N2CCN(S(=O)(=O)c3ccc4ccccc4c3)CC2)cc1	0	x	2	37*	7	-0.83
O=C1SC(SCc2ccccc2)=N/C1=C\c1ccco1	-1	1	2	3	2	-0.36
